Experimental data collected from several papers.
Protocols differ between the studies behind these lines.
Target: Serine/threonine-protein kinase MARK2 (MARK2, Homo sapiens, UniProt Q7KZI7)

C[C@@H]1CN(c2cc(-c3nn(C)c4ccc(OC5(C)CC5)cc34)ncn2)C[C@H](C)O1 — remaining binding (cell-free assay, competition with immobilised ligand; 1 µM): 89%
CCN1CCN(Cc2ccc(NC(=O)c3ccc(C)c(Oc4ccnc5[nH]ccc45)c3)cc2C(F)(F)F)CC1 — inhibition (target engagement in cells, inhibitor, chemoproteomics; Huh-7; 1 µM): -10.4%
Cc1c(NC(=O)c2cc(C(N)=O)nc3cc(F)ccc23)c(C(F)(F)F)nn1Cc1ccc(C#N)cc1 — remaining binding (cell-free assay, competition with immobilised ligand; 1 µM): 97%
Cc1nn(CC(F)(F)F)cc1Nc1ncc(C2CC2)c(NCCCNC(=O)C2CCC2)n1 — remaining activity (enzyme activity, inhibitor, radiometric; 1 µM): 93%
COc1cccc2c(NCc3ccccc3)nc(-n3c(N)nc4ccccc43)nc12 — inhibition (target engagement in cells, inhibitor, chemoproteomics; 20 mM): -7.2%
FC(F)(F)Oc1cccc(-c2cnc3ccc(-c4ccncc4)nn23)c1 — activity vs control (enzyme activity, inhibitor, radiometric; 1 µM): 106%
CC(=O)N1CCC(c2ccc(C(=O)NC3=NCCN3)cc2C(F)(F)F)CC1 — remaining binding (cell-free assay, competition with immobilised ligand; 1 µM): 100%
CCCCNc1ncc2c(-c3ccc(F)cc3)nn(C[C@H]3CC[C@H](N)CC3)c2n1 — inhibition (target engagement in cells, inhibitor, chemoproteomics; 20 mM): 18%
Nc1ncnc2occ(-c3ccc(NC(=O)Nc4cc(C(F)(F)F)ccc4F)cc3)c12 — remaining signal (cell-free assay, inhibitor; 20 µM): 22%
NS(=O)(=O)c1ccc(CNc2nc(Nc3cccc(CN4CCOCC4)c3)ncc2Br)cc1 — remaining activity (enzyme activity, inhibitor, radiometric; 1 µM): 65%
O=C1Nc2ccc(Cl)cc2C1=Cc1cc(Cl)c(O)c(Cl)c1 — remaining signal (cell-free assay; 0.5 µM): 79.7%
Cc1nn(CC(F)(F)F)cc1Nc1ncc(Br)c(NCCc2cnc[nH]2)n1 — remaining activity (enzyme activity, inhibitor, radiometric; 1 µM): 55%
N#CCCc1ccc2c(c1)-c1[nH]c3ccc([N+](=O)[O-])cc3c1CC(=O)N2 — remaining signal (cell-free assay; 0.5 µM): 65.5%
NS(=O)(=O)c1ccc(CNc2nc(Nc3cccc(CN4CCOCC4)c3)ncc2C2CC2)cc1 — remaining activity (enzyme activity, inhibitor, radiometric; 1 µM): 98%
CNc1cccc2cc(C(=O)Nc3ccc(C(=O)O)cc3)c(=O)[nH]c12 — inhibition (enzyme activity, inhibitor; 10 µM): -5.3%
FC(F)c1nc2ccccc2n1-c1nc(N2CCOCC2)nc(N2CCOCC2)n1 — remaining activity (enzyme activity, inhibitor; 10 µM): 87%
COc1cc2ncnc(Nc3ccc(Oc4ccccc4)cc3C)c2cc1OC — inhibition (enzyme activity, inhibitor; 1 µM): 7%
CN(C)C1CCN(CC#Cc2nn(C3CCCC3)c3nc(NCc4ccccc4)ncc23)C1 (stereo not drawn) — inhibition (enzyme activity, inhibitor, FRET; 1 µM): 3%
CO[C@H]1CC[C@H](CNc2ccc(S(=O)(=O)NC(=O)c3ccc(N4CCN(CC5=C(c6ccc(Cl)cc6)CC(C)(C)CC5)CC4)cc3Oc3cnc4[nH]ccc4c3)cc2[N+](=O)[O-])CC1 — remaining binding (cell-free assay, competition with immobilised ligand; 1 µM): 100%
C[C@@H]1CCN(C(=O)CC#N)C[C@@H]1N(C)c1ncnc2[nH]ccc12 — remaining signal (cell-free assay, inhibitor; 0.5 µM): 91.8%
CNC(=O)c1cc(Oc2ccc(NC(=O)Nc3ccc(Cl)c(C(F)(F)F)c3)cc2)ccn1 — inhibition (enzyme activity, inhibitor; 0.3 µM): 28%
CS(=O)(=O)N1CCCC(NC(=O)[C@H](CCC2CCCCC2)NC(=O)c2ccc(CNC(=O)c3cnc4ccccn34)cc2)C1 (stereo partly drawn) — remaining binding (cell-free assay, competition with immobilised ligand; 0.1 µM): 100%
O=C(Nc1cccc(Nc2ncc(Br)c(NCCc3cnc[nH]3)n2)c1)N1CCCC1 — remaining activity (enzyme activity, inhibitor, radiometric; 1 µM): 5%
CN(C)C(=O)Cn1cc(-c2nc(C3(c4ccc(-c5cnc(N)nc5)cc4)CC3)no2)cn1 — remaining binding (cell-free assay, competition with immobilised ligand; 1 µM): 92%
NS(=O)(=O)c1ccc(CNc2nc(Nc3cccc(NC(=O)N4CCCC4)c3)ncc2C2CC2)cc1 — remaining activity (enzyme activity, inhibitor, radiometric; 1 µM): 93%
CCCCN(CCCC)C(=O)CN1C[C@@H](c2cc(OC)c3c(c2)OCO3)[C@H](C(=O)O)[C@H]1CC(C)(C)CCC — remaining binding (cell-free assay, competition with immobilised ligand; 1 µM): 100%
c1cc(CN2CCOCC2)cc(Nc2nccc(NCCc3cnc[nH]3)n2)c1 — remaining activity (enzyme activity, inhibitor, radiometric; 1 µM): 93%
O=C(Nc1cccnn1)N1CC(C/C=C/c2cncc(Oc3ccc(C(F)(F)F)cn3)n2)C1 — remaining binding (cell-free assay, competition with immobilised ligand; 1 µM): 80%
Cc1ccc(Nc2nccc(N(C)c3ccc4c(C)n(C)nc4c3)n2)cc1S(N)(=O)=O — inhibition (enzyme activity, inhibitor; 10 µM): 16%
Cc1nn(CC(F)(F)F)cc1Nc1ncc(C2CC2)c(NCc2ccc(S(N)(=O)=O)cc2)n1 — remaining activity (enzyme activity, inhibitor, radiometric; 1 µM): 100%
